In assay [1] the target is Disintegrin and metalloproteinase domain-containing protein 17 (Homo sapiens, UniProt P78536).
Assay [2] addresses T1, Interstitial collagenase (Homo sapiens, UniProt P03956).
T1 sequence (P03956 whole entry): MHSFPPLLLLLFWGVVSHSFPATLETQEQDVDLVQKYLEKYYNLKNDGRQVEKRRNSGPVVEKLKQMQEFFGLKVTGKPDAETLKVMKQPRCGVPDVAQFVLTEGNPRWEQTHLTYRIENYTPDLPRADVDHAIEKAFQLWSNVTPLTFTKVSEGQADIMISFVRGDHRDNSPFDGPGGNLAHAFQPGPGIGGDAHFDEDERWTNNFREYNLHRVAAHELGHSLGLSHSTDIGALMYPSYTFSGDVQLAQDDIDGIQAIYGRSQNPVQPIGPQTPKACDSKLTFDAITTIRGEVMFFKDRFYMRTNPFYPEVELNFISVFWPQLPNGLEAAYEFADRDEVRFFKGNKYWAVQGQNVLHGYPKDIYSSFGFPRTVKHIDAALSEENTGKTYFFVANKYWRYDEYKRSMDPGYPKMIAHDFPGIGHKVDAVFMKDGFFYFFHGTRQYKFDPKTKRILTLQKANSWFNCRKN
Description: In vitro inhibition of human MMP-1.

The target of assay [3] is Matrix metalloproteinase-9 (Homo sapiens, UniProt P14780). Description: In vitro inhibition of human MMP-9.
Sequence of Matrix metalloproteinase-9 (P14780 whole entry): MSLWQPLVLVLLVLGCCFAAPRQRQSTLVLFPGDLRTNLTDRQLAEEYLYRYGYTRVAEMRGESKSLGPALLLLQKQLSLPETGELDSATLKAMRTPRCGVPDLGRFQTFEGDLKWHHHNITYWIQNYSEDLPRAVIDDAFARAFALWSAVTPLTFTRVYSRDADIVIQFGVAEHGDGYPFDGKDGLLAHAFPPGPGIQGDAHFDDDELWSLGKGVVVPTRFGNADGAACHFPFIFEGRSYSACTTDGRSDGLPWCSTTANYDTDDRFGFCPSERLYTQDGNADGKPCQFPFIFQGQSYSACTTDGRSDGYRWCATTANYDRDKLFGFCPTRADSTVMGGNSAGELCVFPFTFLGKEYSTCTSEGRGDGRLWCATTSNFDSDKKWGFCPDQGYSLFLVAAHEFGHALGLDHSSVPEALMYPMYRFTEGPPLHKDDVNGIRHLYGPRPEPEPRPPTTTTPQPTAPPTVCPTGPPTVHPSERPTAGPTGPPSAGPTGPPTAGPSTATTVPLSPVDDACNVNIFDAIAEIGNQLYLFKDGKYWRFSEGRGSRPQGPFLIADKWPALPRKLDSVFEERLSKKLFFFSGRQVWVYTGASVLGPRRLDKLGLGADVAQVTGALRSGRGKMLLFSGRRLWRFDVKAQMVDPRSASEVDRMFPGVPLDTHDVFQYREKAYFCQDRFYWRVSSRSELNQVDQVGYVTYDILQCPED
In assay [4] the test system is Mus musculus. Description: Compound at an oral dose of 30 mg/Kg was tested for the inhibition of LPS-stimulated TNF-alpha release in mouse. In kind it is functional. A digest of the protocol:
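Mice dosed orally at time zero, then immediately given ip D-galactosamine 20 mg plus LPS 10 μg. One hour later, animals anesthetized and bled by cardiac puncture. Plasma TNF-α quantified by mouse-specific ELISA.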

Assay [5] concerns the target Stromelysin-1 (Homo sapiens, UniProt P08254). Description: Inhibition of human MMP-3.

pIC50, pKi: −log10 of the molar value.

Sequence of Stromelysin-1 (P08254 whole entry): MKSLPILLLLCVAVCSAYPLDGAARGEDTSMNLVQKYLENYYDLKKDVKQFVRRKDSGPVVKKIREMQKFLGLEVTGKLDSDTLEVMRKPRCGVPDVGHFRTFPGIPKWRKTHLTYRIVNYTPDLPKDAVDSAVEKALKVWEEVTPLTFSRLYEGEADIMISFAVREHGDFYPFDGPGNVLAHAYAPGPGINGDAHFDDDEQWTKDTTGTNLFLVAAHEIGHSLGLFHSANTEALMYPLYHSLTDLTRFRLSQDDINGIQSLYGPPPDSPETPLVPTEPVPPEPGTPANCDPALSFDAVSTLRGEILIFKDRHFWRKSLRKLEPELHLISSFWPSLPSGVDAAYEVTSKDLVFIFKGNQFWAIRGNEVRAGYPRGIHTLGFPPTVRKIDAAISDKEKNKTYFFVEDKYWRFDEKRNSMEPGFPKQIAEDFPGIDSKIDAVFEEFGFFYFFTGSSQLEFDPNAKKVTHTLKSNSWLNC
Sequence of Disintegrin and metalloproteinase domain-containing protein 17 (P78536 whole entry, the tested form may be a part): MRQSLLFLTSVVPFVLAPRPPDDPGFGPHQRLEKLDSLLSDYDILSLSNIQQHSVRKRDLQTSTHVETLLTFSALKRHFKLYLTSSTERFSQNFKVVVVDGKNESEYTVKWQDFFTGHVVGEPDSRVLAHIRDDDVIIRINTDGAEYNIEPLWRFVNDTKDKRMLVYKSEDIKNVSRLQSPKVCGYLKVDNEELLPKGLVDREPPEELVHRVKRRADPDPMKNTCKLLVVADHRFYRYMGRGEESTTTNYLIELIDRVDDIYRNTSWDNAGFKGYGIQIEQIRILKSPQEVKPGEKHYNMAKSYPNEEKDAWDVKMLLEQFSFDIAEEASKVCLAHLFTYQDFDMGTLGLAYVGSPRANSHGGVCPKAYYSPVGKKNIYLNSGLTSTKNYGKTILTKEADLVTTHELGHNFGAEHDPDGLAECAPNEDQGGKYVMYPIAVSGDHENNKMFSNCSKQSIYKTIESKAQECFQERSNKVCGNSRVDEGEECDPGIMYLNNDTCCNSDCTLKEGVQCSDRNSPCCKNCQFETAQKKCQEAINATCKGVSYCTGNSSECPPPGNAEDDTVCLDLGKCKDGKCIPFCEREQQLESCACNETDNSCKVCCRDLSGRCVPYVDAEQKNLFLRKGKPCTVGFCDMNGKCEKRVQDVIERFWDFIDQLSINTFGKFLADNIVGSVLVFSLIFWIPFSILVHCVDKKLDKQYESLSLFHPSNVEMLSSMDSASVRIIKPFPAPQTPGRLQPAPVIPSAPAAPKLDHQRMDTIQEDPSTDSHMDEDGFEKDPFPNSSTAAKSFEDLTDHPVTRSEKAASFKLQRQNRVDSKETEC

For the compound `CNC(=O)[C@@H]1CCCCN(C(=O)OC(C)(C)C)CCC[C@H](C(=O)NO)[C@@H](CC(C)C)C(=O)N1`, the negative logarithm of the IC50 (pIC50) in assay [1] is 5.85.

In the case of `CCOC(=O)N1CCN(C(=O)CNC(=O)[C@@H]2CCCCNC(=O)OCCC[C@H](C(=O)NO)[C@@H](CC(C)C)C(=O)N2)CC1`, in assay [1], the pIC50 is 6.89.

For `CNC(=O)[C@@H]1CCCCNC(=O)OCCC[C@H](C(=O)NO)[C@@H](CC(C)C)C(=O)N1`, the pIC50 in assay [1] was 6.00. In addition, the pKi is greater than 9.00 in assay [2] and 8.96 in assay [3].

In assay [1], `CC(C)C[C@H]1C(=O)N[C@H](C(=O)NC[C@H]2CCCO2)CCCCNC(=O)OCCC[C@@H]1C(=O)NO` showed a negative logarithm of the IC50 (pIC50) of 6.01.

For the compound `CCCCCC[C@H]1C(=O)N[C@H](C(=O)NCCc2ccc(S(N)(=O)=O)cc2)Cc2ccc(cc2)OCCC[C@@H]1C(=O)NO`, in assay [1], the pIC50 is 6.32. The same compound registered an inhibition in vivo at 30 mg/kg in assay [4] of 26%.

As to `CCCCCC[C@H]1C(=O)N[C@H](C(=O)N[C@H](CCCCN)C(N)=O)Cc2ccc(cc2)OCCC[C@@H]1C(=O)NO`, the pIC50 in assay [1] was 6.12. The inhibition in vivo at 30 mg/kg in assay [4] amounted to 36%.

`CC(C)C[C@H]1C(=O)N[C@H](C(=O)NCC(=O)NC2CCC2)Cc2ccc(cc2)OCCC[C@@H]1C(=O)NO` showed a pIC50 in assay [1] of 6.70. This compound displayed an inhibition in vivo at 30 mg/kg in assay [4] of 31%.

Compound `CC(C)C[C@H]1C(=O)N[C@H](C(=O)NCC(=O)N2CCC(O)CC2)Cc2ccc(cc2)OCCC[C@@H]1C(=O)NO` showed a pIC50 in assay [1] of 6.70.

As to `CC(C)C[C@H]1C(=O)N[C@H](C(=O)NCC(=O)N2CC(C)OC(C)C2)CCCCNC(=O)OCCC[C@@H]1C(=O)NO` (some centres not stated), in assay [1], the pIC50 is 6.82. This pIC50 and that of the compound before are within 0.2 log units of each other.

Regarding `CC(C)C[C@H]1C(=O)N[C@H](C(=O)NCC(=O)N2CCC(O)CC2)CCCCN(C)C(=O)OCCC[C@@H]1C(=O)NO`, in assay [1], the pIC50 was 6.52.

In the case of `CNC(=O)[C@@H]1CCCc2ccc(cc2)OCCC[C@H](C(=O)NO)[C@@H](CC(C)C)C(=O)N1`, the pIC50 in assay [1] was 5.62. The negative-log Ki (pKi) in assay [2] was 8.74; in assay [5], 7.79; in assay [3], 8.48.

In turn, `CC(C)C[C@H]1C(=O)N[C@H](C(=O)NCc2ccccn2)CCCCNC(=O)OCCC[C@@H]1C(=O)NO` had a pIC50 in assay [1] of 6.15.

In turn, `CNC(=O)[C@@H]1CSc2ccccc2NC(=O)CO[C@H](C(=O)NO)[C@@H](CC(C)C)C(=O)N1` showed a pIC50 in assay [1] of 5.10. The values for the pKi in assay [2] and in assay [5] were greater than 9.00 and 7.65, respectively.

For the compound `CC(C)C[C@H]1C(=O)N[C@H](C(=O)NCC(=O)N(C)C)CCCCN(C)C(=O)OCCC[C@@H]1C(=O)NO`, the negative logarithm of the IC50 (pIC50) in assay [1] is 6.52.

The compound `CNC(=O)[C@@H](Cc1ccc(OC)cc1)NC(=O)[C@H](CC(C)C)[C@H](C)C(=O)NO` showed a negative-log IC50 (pIC50) in assay [1] of 5.74. Moreover, the pKi in assay [2] and in assay [3] was greater than 9.00 in each case.

`CNC(=O)[C@@H]1CCc2ccc(cc2)OCCC[C@H](C(=O)NO)[C@@H](CC(C)C)C(=O)N1`: in assay [1], the negative logarithm of the IC50 (pIC50) was 6.00. Besides, the negative-log Ki (pKi) is 8.28 in assay [2], 7.32 in assay [5] and 8.68 in assay [3].

`CC(C)C[C@H]1C(=O)N[C@H](C(=O)N[C@H](C)C(=O)N2CCOCC2)CCCCNC(=O)OCCC[C@@H]1C(=O)NO` gave a negative logarithm of the IC50 (pIC50) in assay [1] of 6.82.

As to `CCCCCC[C@H]1C(=O)N[C@H](C(=O)NCC(=O)NC)Cc2ccc(cc2)OCCC[C@@H]1C(=O)NO`, the pIC50 in assay [1] was 6.26.

`Cc1csc(NC(=O)CNC(=O)[C@@H]2CCCCN(C)C(=O)OCCC[C@H](C(=O)NO)[C@@H](CC(C)C)C(=O)N2)n1` had a pIC50 in assay [1] of 6.52.

In assay [1], `CNC(=O)[C@@H]1CCCCN(C)C(=O)OCCC[C@H](C(=O)NO)[C@@H](CC(C)C)C(=O)N1` showed a pIC50 of 5.64. The pKi in assay [2] and in assay [3] was greater than 9.00 in each case.

Take `CNC(=O)[C@@H](CC(C)C)NC(=O)[C@@H]1CCCCNC(=O)OCCC[C@H](C(=O)NO)[C@@H](CC(C)C)C(=O)N1`: the pIC50 in assay [1] is 7.00.

In assay [1], `CNC(=O)[C@H](C)NC(=O)[C@@H]1Cc2ccc(cc2)OCCC[C@H](C(=O)NO)[C@@H](CC(C)C)C(=O)N1` gave a negative logarithm of the IC50 (pIC50) of 5.35.

The compound `CC(C)C[C@H]1C(=O)N[C@H](C(=O)NCCc2c[nH]c3ccc(F)cc23)CCCCNC(=O)OCCC[C@@H]1C(=O)NO` showed a negative-log IC50 (pIC50) in assay [1] of 6.89.

In assay [1], `CNC(=O)[C@@H]1Cc2cn(c3ccccc23)CCCCO[C@H](C(=O)NO)[C@@H](CC(C)C)C(=O)N1` gave a pIC50 of 5.43. The pKi is greater than 9.00 in assay [2] and 8.54 in assay [5].

As for `CC(C)C[C@H]1C(=O)N[C@H](C(=O)NCC(=O)N2CCC(C(=O)O)CC2)CCCCNC(=O)OCCC[C@@H]1C(=O)NO`, the negative logarithm of the IC50 (pIC50) in assay [1] was 6.66.

Consider `CC(C)C[C@H]1C(=O)N[C@H](C(=O)NCC(=O)N2CCC(O)CC2)CCCCNC(=O)OCCC[C@@H]1C(=O)NO`, for which the pIC50 in assay [1] is 6.55.

In assay [1], `CC(C)C[C@H]1C(=O)N[C@H](C(=O)NCc2cccnc2)CCCCNC(=O)OCCC[C@@H]1C(=O)NO` gave a pIC50 of 6.30.

The compound `CC(C)C[C@H]1C(=O)N[C@H](C(=O)NCC(=O)NC(C)(C)C)Cc2ccc(cc2)OCCC[C@@H]1C(=O)NO` had a negative logarithm of the IC50 (pIC50) in assay [1] of 6.70. The inhibition in vivo at 30 mg/kg in assay [4] turned out to be 21%.

Compound `CCCCCC[C@H]1C(=O)N[C@H](C(=O)N[C@H](COC(C)(C)C)C(=O)NC)Cc2ccc(cc2)OCCC[C@@H]1C(=O)NO` had a negative logarithm of the IC50 (pIC50) in assay [1] of 6.52. Moreover, at 30 mg/kg the inhibition in vivo in assay [4] was 18%.

Compound `CCOC(=O)N1CCC(NC(=O)[C@@H]2CCCCNC(=O)OCCC[C@H](C(=O)NO)[C@@H](CC(C)C)C(=O)N2)CC1` had a pIC50 in assay [1] of 6.89.

For the compound `CNC(=O)[C@@H](COC(C)(C)C)NC(=O)[C@@H]1Cc2ccc(cc2)OCCC[C@H](C(=O)NO)[C@@H](CC(C)C)C(=O)N1`, the negative-log IC50 (pIC50) in assay [1] was 6.02.

For `CNC(=O)CNC(=O)[C@@H]1CCCCNC(=O)OCCC[C@H](C(=O)NO)[C@@H](CC(C)C)C(=O)N1`, the pIC50 in assay [1] is 6.92.

In turn, `CNC(=O)[C@@H]1CCCCNC(=O)CC[C@H](C(=O)NO)[C@@H](CC(C)C)C(=O)N1` showed a negative-log IC50 (pIC50) in assay [1] of 5.80. The pKi was 8.85 in assay [2] and 8.44 in assay [3].

For `CNC(=O)[C@@H](Cc1ccc(OC)cc1)NC(=O)[C@@H]1Cc2ccc(cc2)OCCC[C@H](C(=O)NO)[C@@H](CC(C)C)C(=O)N1`, the pIC50 in assay [1] was 6.07.

For `CNC(=O)[C@H](NC(=O)[C@@H]1CCCCNC(=O)OCCC[C@H](C(=O)NO)[C@@H](CC(C)C)C(=O)N1)C(C)(C)C`, the pIC50 in assay [1] is 5.92.

For the compound `CC(C)C[C@H]1C(=O)N[C@H](C(=O)NCCc2ccc(S(N)(=O)=O)cc2)Cc2ccc(cc2)OCCC[C@@H]1C(=O)NO`, the pIC50 in assay [1] was 6.00. The pIC50 values of the last two compounds are within 0.2 log units of each other.

As to `CC(C)C[C@H]1C(=O)N[C@H](C(=O)NC(C)C)Cc2ccc(cc2)OCCC[C@@H]1C(=O)NO`, the pIC50 in assay [1] is 6.15.

Compound `CNC(=O)[C@@H](C)NC(=O)[C@@H]1CCCCNC(=O)OCCC[C@H](C(=O)NO)[C@@H](CC(C)C)C(=O)N1` had a negative-log IC50 (pIC50) in assay [1] of 6.57.

On to `CC(C)C[C@H]1C(=O)N[C@H](C(=O)NCC(=O)N2CCCC2)CCCCN(C)C(=O)OCCC[C@@H]1C(=O)NO`, for which the negative logarithm of the IC50 (pIC50) in assay [1] is 6.40.

Compound `CCCCCC[C@H]1C(=O)N[C@H](C(=O)NCCCn2ccnc2)Cc2ccc(cc2)OCCC[C@@H]1C(=O)NO` showed a pIC50 in assay [1] of 6.09. The inhibition in vivo at 30 mg/kg in assay [4] amounted to 30%.

On to `CNC(=O)[C@@H]1CCCCN(C)C(=O)CO[C@H](C(=O)NO)[C@@H](CC(C)C)C(=O)N1`, for which the pIC50 in assay [1] is 5.42. In addition, the figures for the pKi in assay [2], in assay [5] and in assay [3] were greater than 9.00, 8.52 and 8.41, respectively.

In assay [1], `CNC(=O)[C@@H](CCCCN)NC(=O)[C@@H]1Cc2ccc(cc2)OCCC[C@H](C(=O)NO)[C@@H](CC(C)C)C(=O)N1` had a pIC50 of 6.08.

`CC(C)C[C@H]1C(=O)N[C@H](C(=O)NCC(=O)N(C)C)Cc2ccc(cc2)OCCC[C@@H]1C(=O)NO` had a negative-log IC50 (pIC50) in assay [1] of 6.40. The inhibition in vivo at 30 mg/kg in assay [4] was found to be 45%.

As to `CC(C)C[C@H]1C(=O)N[C@H](C(=O)NCC(=O)NCC(F)(F)F)Cc2ccc(cc2)OCCC[C@@H]1C(=O)NO`, in assay [1], the negative-log IC50 (pIC50) is 6.62.

The values above are taken from ChEMBL document CHEMBL1134554, “Design, synthesis, and structure-activity relationships of macrocyclic hydroxamic acids that inhibit tumor necrosis factor alpha release in vitro and in vivo” (J Med Chem, 2001).
